In ChEMBL document CHEMBL2057126, “Discovery of new inhibitors of Cdc25B dual specificity phosphatases by structure-based virtual screening” (J Med Chem, 2012):
Activity calls are given as the source filed them. The calls are words filed in the database; no cut-off is given here.

What was measured:
[1] = target: T1, M-phase inducer phosphatase 1 (Homo sapiens) (UniProt P30304); test: Inhibition of recombinant phosphatase activity of Cdc25A catalytic domain expressed in Escherichia coli BL21(DE3) using OMFP as substrate at 100 uM after 15 mins by fluorimetric assay
T1 sequence (whole entry): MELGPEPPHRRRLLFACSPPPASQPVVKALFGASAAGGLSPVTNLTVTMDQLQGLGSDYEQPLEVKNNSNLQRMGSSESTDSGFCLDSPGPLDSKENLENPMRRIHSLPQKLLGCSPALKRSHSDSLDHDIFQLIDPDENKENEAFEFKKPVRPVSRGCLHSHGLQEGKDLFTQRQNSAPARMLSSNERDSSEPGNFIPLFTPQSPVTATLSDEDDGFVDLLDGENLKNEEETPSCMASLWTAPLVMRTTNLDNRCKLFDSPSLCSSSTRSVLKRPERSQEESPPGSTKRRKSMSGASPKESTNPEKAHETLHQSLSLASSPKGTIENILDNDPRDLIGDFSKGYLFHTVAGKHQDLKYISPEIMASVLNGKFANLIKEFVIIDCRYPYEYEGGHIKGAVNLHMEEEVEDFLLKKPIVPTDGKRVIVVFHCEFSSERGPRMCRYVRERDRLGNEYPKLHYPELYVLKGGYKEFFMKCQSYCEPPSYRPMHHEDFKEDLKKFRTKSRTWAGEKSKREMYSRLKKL

[2] = target: T2, M-phase inducer phosphatase 2 (Homo sapiens) (UniProt P30305); test: Inhibition of recombinant phosphatase activity of Cdc25B catalytic domain expressed in Escherichia coli BL21(DE3) using OMFP as substrate at 100 uM after 15 mins by fluorimetric assay
T2 sequence (whole entry): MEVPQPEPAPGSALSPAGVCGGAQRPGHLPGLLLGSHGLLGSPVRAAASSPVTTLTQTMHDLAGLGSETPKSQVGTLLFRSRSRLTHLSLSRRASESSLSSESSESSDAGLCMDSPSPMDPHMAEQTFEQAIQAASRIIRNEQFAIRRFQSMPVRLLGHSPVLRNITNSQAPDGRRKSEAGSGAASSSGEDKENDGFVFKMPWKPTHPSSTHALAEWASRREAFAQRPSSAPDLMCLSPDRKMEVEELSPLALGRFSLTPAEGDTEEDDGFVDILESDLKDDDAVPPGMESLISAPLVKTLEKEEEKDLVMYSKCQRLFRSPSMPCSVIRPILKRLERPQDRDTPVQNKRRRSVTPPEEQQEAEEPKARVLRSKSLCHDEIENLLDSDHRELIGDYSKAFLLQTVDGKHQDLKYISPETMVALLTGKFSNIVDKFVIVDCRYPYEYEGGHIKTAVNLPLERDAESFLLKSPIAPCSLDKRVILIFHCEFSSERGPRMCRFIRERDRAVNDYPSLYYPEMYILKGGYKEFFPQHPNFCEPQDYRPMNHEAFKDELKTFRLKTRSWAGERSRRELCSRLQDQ

[3] = target: T3, M-phase inducer phosphatase 3 (Homo sapiens) (UniProt P30307); test: Inhibition of recombinant phosphatase activity of Cdc25C catalytic domain expressed in Escherichia coli BL21(DE3) using OMFP as substrate at 100 uM after 15 mins by fluorimetric assay
T3 sequence (whole entry): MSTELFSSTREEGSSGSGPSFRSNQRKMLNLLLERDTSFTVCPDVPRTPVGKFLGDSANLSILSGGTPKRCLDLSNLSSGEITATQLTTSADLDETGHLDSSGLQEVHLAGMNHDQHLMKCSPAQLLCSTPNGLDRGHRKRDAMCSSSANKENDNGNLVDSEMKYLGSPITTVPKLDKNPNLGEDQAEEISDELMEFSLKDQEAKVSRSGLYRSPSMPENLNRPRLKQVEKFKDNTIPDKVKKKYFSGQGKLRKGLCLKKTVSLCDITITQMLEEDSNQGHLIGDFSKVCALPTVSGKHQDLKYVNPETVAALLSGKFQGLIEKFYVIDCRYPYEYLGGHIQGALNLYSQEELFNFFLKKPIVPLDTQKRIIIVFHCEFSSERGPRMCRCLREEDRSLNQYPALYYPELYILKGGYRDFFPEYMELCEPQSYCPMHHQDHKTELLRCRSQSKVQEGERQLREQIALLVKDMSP

[4] = target: T2, M-phase inducer phosphatase 2 (Homo sapiens); test: (§1) Inhibition of recombinant phosphatase activity of Cdc25B catalytic domain expressed in Escherichia coli BL21(DE3) using OMFP as substrate by spectrofluorimetric analysis
[5] = target: T4, M-phase inducer phosphatase 2 (Homo sapiens, UniProt P30305); test: as §1
T4 sequence (P30305 whole entry): T2 sequence (whole entry)

[6] = target: T5, M-phase inducer phosphatase 1 (Homo sapiens, UniProt P30304); test: Inhibition of recombinant phosphatase activity of Cdc25A catalytic domain expressed in Escherichia coli BL21(DE3) using OMFP as substrate by spectrofluorimetric analysis
T5 sequence (P30304 whole entry): T1 sequence (whole entry)
Method in brief: (§2)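 Purified recombinant Cdc25A catalytic domain; phosphatase activity measured as OMFP hydrolysis versus inhibitor concentration to derive IC50, with Ki calculated from kinetic measurements. Results are averages ± SD of three determinations.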

[7] = target: T5, M-phase inducer phosphatase 1; test: Inhibition of recombinant phosphatase activity of Cdc25A catalytic domain expressed in Escherichia coli BL21(DE3) using OMFP as substrate by Lineweaver-Burk plot analysis; method in brief: as §2
[8] = target: T4, M-phase inducer phosphatase 2; test: Competitive inhibition of recombinant phosphatase activity of Cdc25B catalytic domain expressed in Escherichia coli BL21(DE3) using OMFP as substrate by Lineweaver-Burk plot analysis
[9] = test system: MCF7; test: Growth inhibition against human MCF7 cells expressing Cdc25A-C assessed as cell viability at 200 uM after 72 hrs by MTS assay; format: functional, cell-based
Method in brief: (§3)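 MCF-7 breast, PC-3 prostate and K562 leukaemia cells treated 72 h with inhibitor or DMSO vehicle control, then cell viability measured. Values are mean ± SD of three experiments; significance by Student's t test, p ≤ 0.05.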

[10] = test system: PC-3; test: Growth inhibition against human PC3 cells expressing Cdc25A-C assessed as cell viability at 200 uM after 72 hrs by MTS assay; format: functional, cell-based; method in brief: as §3
[11] = test system: K562; test: Growth inhibition against human K562 cells expressing Cdc25A-C assessed as cell viability at 200 uM after 72 hrs by MTS assay; format: functional, cell-based; method in brief: as §3
[12] = test system: MCF7; test: Cell cycle arrest in human MCF7 cells assessed as accumulation at G1 phase at 200 uM after 24 hrs by propidium iodide staining-based flow cytometry (reference value: 81.3 +/- 0.01%); format: functional
[13] = test system: MCF7; test: Cell cycle arrest in human MCF7 cells assessed as accumulation at S phase at 200 uM after 24 hrs by propidium iodide staining-based flow cytometry (reference value: 9.35%); format: functional
[14] = test system: MCF7; test: Cell cycle arrest in human MCF7 cells assessed as accumulation at G2/M phase at 200 uM after 24 hrs by propidium iodide staining-based flow cytometry (reference value: 9.4 +/- 0.04%); format: functional
[15] = test system: MCF7; test: Cell cycle arrest in human MCF7 cells assessed as accumulation at G1 phase at 200 uM after 48 hrs by propidium iodide staining-based flow cytometry (reference value: 64.5 +/- 0.02%); format: functional
[16] = test system: MCF7; test: Cell cycle arrest in human MCF7 cells assessed as accumulation at S phase at 200 uM after 48 hrs by propidium iodide staining-based flow cytometry (reference value: 14.5 +/- 0.01%); format: functional
[17] = test system: MCF7; test: Cell cycle arrest in human MCF7 cells assessed as accumulation at G2/M phase at 200 uM after 48 hrs by propidium iodide staining-based flow cytometry (reference value: 21 +/- 0.04%); format: functional
[18] = target: T2, M-phase inducer phosphatase 2 (Homo sapiens); settings: K562, 200 uM
[19] = Inhibition of Cdc25; set-up: species or system Homo sapiens

| inhibition [1] [%] | inhibition [2] [%] | inhibition [3] [%] | inhibition [4] | IC50 [5] [µM] | IC50 [6] [µM] | Ki [7] [µM] | Ki [8] [µM] | inhibition [18] | IC50 [19] [µM] | Structure (SMILES) | growth inhibition (GI) [9] | growth inhibition (GI) [10] | growth inhibition (GI) [11] | Activity [12] [%] | Activity [13] [%] | Activity [14] [%] | Activity [15] [%] | Activity [16] [%] | Activity [17] [%] |
| --- | --- | --- | --- | --- | --- | --- | --- | --- | --- | --- | --- | --- | --- | --- | --- | --- | --- | --- | --- |
| 80 | 80 | 63 | Dose-dependent effect | 17.5 | 6 | 2.3 | 5.3 | Active | – | O=C(O)c1ccc(C(=O)c2ccccc2C(=O)O)cc1C(=O)O | Active | Active | Active | 59.1 | 14.1 | 26.6 | 97 | 1.6 | 1.4 |
| – | – | – | – | – | – | – | – | – | 0.02 | Cc1nc2c(s1)C(=O)C=C(NCCCN(C)CCCNC1=CC(=O)c3nc(-c4cc(F)ccc4F)oc3C1=O)C2=O | – | – | – | – | – | – | – | – | – |
